Source: article PMC10464598 (RSC Advances, 2023)

Molecular target: urease (Canavalia ensiformis, UniProt P07374)
Assay: Urease inhibition assay
Type: biochemical
Method in brief: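 Test compound was preincubated with urease (enzyme solution 5 U ml−1) in buffer for 10 min at 37 °C. Alkaline and phenolic reagents were then added, and absorbance was read at 625 nm. Thiourea served as the standard inhibitor. Assays were run in triplicate. % inhibition = (A control − A sample)/A control × 100. IC50 was obtained by non-linear regression of % inhibition against concentration.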

urease, sequence (P07374 whole entry, looked up): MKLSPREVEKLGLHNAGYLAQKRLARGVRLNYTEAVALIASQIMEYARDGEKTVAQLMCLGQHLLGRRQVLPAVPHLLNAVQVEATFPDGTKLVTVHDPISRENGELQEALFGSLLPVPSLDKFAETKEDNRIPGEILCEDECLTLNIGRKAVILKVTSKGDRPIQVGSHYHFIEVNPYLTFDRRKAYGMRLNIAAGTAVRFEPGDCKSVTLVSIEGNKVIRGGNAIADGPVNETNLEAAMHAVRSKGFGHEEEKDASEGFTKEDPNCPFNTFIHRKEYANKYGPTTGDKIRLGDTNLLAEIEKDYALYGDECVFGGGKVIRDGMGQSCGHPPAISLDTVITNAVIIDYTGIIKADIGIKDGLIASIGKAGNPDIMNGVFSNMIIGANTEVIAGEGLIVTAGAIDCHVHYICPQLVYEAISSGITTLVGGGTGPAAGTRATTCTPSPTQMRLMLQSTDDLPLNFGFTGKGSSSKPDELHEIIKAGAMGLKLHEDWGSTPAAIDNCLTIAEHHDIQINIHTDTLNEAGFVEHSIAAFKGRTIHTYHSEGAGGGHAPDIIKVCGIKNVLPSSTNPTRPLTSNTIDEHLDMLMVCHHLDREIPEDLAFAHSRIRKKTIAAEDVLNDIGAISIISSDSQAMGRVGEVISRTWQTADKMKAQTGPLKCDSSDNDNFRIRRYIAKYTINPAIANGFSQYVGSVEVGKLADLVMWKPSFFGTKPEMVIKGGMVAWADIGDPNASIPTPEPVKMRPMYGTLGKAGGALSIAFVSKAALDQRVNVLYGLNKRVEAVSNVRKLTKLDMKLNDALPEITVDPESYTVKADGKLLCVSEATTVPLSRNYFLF

IC50 [µM] | SMILES
20 ± 0.5 | CC(c1ccc(-c2ccccc2)c(F)c1)c1nnc(-c2ccc(O)c(O)c2O)o1 (stereo not drawn) [Compound 6, 4-(5-(1-(2-Fluoro-[1,1′-biphenyl]-4-yl)ethyl)-1,3,4-oxadiazol-2-yl) benzene-1,2,3-triol]
72 ± 1.2 | COc1ccc(Br)cc1-c1nnc(C(C)c2ccc(-c3ccccc3)c(F)c2)o1 (stereo not drawn) [Compound 9, 2-(5-Bromo-2-methoxyphenyl)-5-(1-(2-fluoro-[1,1′-biphenyl]-4-yl)ethyl)-1,3,4-oxadiazole]
20 ± 0.5 | COc1ccc(-c2nnc(C(C)c3ccc(-c4ccccc4)c(F)c3)o2)c(OC)c1OC (stereo not drawn) [Compound 10, 2-(2,3,4-Trimethoxyphenyl)-5-(1-(2-fluoro-[1,1′-biphenyl]-4-yl)ethyl)-1,3,4-oxadiazole]
74 ± 1.3 | CCOc1ccc(-c2nnc(C(C)c3ccc(-c4ccccc4)c(F)c3)o2)c(OC)c1 (stereo not drawn) [Compound 12, 2-(4-Ethoxy-2-methoxyphenyl)-5-(1-(2-fluoro-[1,1′-biphenyl]-4-yl)ethyl)-1,3,4-oxadiazole]
16 ± 0.9 | COc1cc(-c2nnc(C(C)c3ccc(-c4ccccc4)c(F)c3)o2)ccc1F (stereo not drawn) [Compound 13, 2-(4-Fluoro-3-methoxyphenyl)-5-(1-(2-fluoro-[1,1′-biphenyl]-4-yl)ethyl)-1,3,4-oxadiazole]
35 ± 1.2 | CCOc1cc(-c2nnc(C(C)c3ccc(-c4ccccc4)c(F)c3)o2)ccc1OC (stereo not drawn) [Compound 14, 2-(3-Ethoxy-4-methoxyphenyl)-5-(1-(2-fluoro-[1,1′-biphenyl]-4-yl)ethyl)-1,3,4-oxadiazole]
31 ± 1.2 | COc1cccc(OC)c1-c1nnc(C(C)c2ccc(-c3ccccc3)c(F)c2)o1 (stereo not drawn) [Compound 15, 2-(2,6-Dimethoxyphenyl)-5-(1-(2-fluoro-[1,1′-biphenyl]-4-yl)ethyl)-1,3,4-oxadiazole]
36 ± 1.2 | COc1ccc(-c2nnc(C(C)c3ccc(-c4ccccc4)c(F)c3)o2)c(Cl)c1OC (stereo not drawn) [Compound 17, 2-(2-Chloro-3,4-dimethoxyphenyl)-5-(1-(2-fluoro-[1,1′-biphenyl]-4-yl)ethyl)-1,3,4-oxadiazole]
12 ± 0.9 | COc1ccccc1-c1nnc(C(C)c2ccc(-c3ccccc3)c(F)c2)o1 (stereo not drawn) [Compound 20, 2-(1-(2-Fluoro-[1,1′-biphenyl]-4-yl)ethyl)-5-(2-methoxyphenyl)-1,3,4-oxadiazole]
31 ± 1.4 | COc1ccc(-c2nnc(C(C)c3ccc(-c4ccccc4)c(F)c3)o2)c(F)c1 (stereo not drawn) [Compound 22, 2-(2-Fluoro-4-methoxyphenyl)-5-(1-(2-fluoro-[1,1′-biphenyl]-4-yl)ethyl)-1,3,4-oxadiazole]
37 ± 1.4 | COc1cc(-c2nnc(C(C)c3ccc(-c4ccccc4)c(F)c3)o2)cc(OC)c1Br (stereo not drawn) [Compound 23, 2-(4-Bromo-3,5-dimethoxyphenyl)-5-(1-(2-fluoro-[1,1′-biphenyl]-4-yl)ethyl)-1,3,4-oxadiazole]
13 ± 0.1 | CC(c1ccc(-c2ccccc2)c(F)c1)c1nnc(-c2ccc(Br)cc2F)o1 (stereo not drawn) [Compound 24, 2-(4-Bromo-2-fluorophenyl)-5-(1-(2-fluoro-[1,1′-biphenyl]-4-yl)ethyl)-1,3,4-oxadiazole]
35 ± 1.5 | COc1ccc(OC)c(-c2nnc(C(C)c3ccc(-c4ccccc4)c(F)c3)o2)c1 (stereo not drawn) [Compound 25, 2-(2,5-Dimethoxyphenyl)-5-(1-(2-fluoro-[1,1′-biphenyl]-4-yl)ethyl)-1,3,4-oxadiazole]
12 ± 0.1 | Cc1ccc(-c2nnc(C(C)c3ccc(-c4ccccc4)c(F)c3)o2)s1 (stereo not drawn) [Compound 30, 2-(1-(2-Fluoro-[1,1′-biphenyl]-4-yl)ethyl)-5-(5-methylthiophen-2-yl)-1,3,4-oxadiazole]

More lines, now with the values behind:

SMILES | IC50 [µM]
CC(c1ccc(-c2ccccc2)c(F)c1)c1nnc(-c2cccc3ccccc23)o1 (stereo not drawn) [Compound 5, 2-(1-(2-Fluoro-[1,1′-biphenyl]-4-yl)ethyl)-5-(naphthalen-1-yl)-1,3,4-oxadiazole] | 39 ± 1.2
CC(c1ccc(-c2ccccc2)c(F)c1)c1nnc(-c2ccccc2N)o1 (stereo not drawn) [Compound 7, 2-(5-(1-(2-Fluoro-[1,1′-biphenyl]-4-yl)ethyl)-1,3,4-oxadiazol-2-yl) aniline] | 16 ± 0.1
CC(c1ccc(-c2ccccc2)c(F)c1)c1nnc(-c2cccc([N+](=O)[O-])c2)o1 (stereo not drawn) [Compound 8, 2-(1-(2-Fluoro-[1,1′-biphenyl]-4-yl)ethyl)-5-(3-nitrophenyl)-1,3,4-oxadiazole] | 41 ± 1.2
CC(c1ccc(-c2ccccc2)c(F)c1)c1nnc(-c2cc([N+](=O)[O-])ccc2Cl)o1 (stereo not drawn) [Compound 11, 2-(2-Chloro-5-nitrophenyl)-5-(1-(2-fluoro-[1,1′-biphenyl]-4-yl)ethyl)-1,3,4-oxadiazole] | 41 ± 1.2
CC(c1ccc(-c2ccccc2)c(F)c1)c1nnc(-c2ccc([N+](=O)[O-])cc2)o1 (stereo not drawn) [Compound 16, 2-(1-(2-Fluoro-[1,1′-biphenyl]-4-yl)ethyl)-5-(4-nitrophenyl)-1,3,4-oxadiazole] | 13 ± 0.2
COc1cc(-c2nnc(C(C)c3ccc(-c4ccccc4)c(F)c3)o2)ccc1Oc1ccccc1 (stereo not drawn) [Compound 19, 2-(1-(2-Fluoro-[1,1′-biphenyl]-4-yl)ethyl)-5-(3-methoxy-4-phenoxyphenyl)-1,3,4-oxadiazole] | 16 ± 0.3
CC(c1ccc(-c2ccccc2)c(F)c1)c1nnc(-c2ccc(Br)cc2)o1 (stereo not drawn) [Compound 21, 2-(4-Bromophenyl)-5-(1-(2-fluoro-[1,1′-biphenyl]-4-yl)ethyl)-1,3,4-oxadiazole] | 13 ± 0.2
CC(c1ccc(-c2ccccc2)c(F)c1)c1nnc(-c2cccc(C(F)(F)F)c2)o1 (stereo not drawn) [Compound 26, 2-(1-(2-Fluoro-[1,1′-biphenyl]-4-yl)ethyl)-5-(3-(trifluoromethyl)phenyl)-1,3,4-oxadiazole] | 12 ± 0.1
CSc1ccc(-c2nnc(C(C)c3ccc(-c4ccccc4)c(F)c3)o2)cc1 (stereo not drawn) [Compound 27, 2-(1-(2-Fluoro-[1,1′-biphenyl]-4-yl)ethyl)-5-(4-(methylthio)phenyl)-1,3,4-oxadiazole] | 34 ± 2.4
CC(c1ccc(-c2ccccc2)c(F)c1)c1nnc(-c2ccc(O)c(Br)c2)o1 (stereo not drawn) [Compound 28, 2-Bromo-4-(5-(1-(2-fluoro-[1,1′-biphenyl]-4-yl)ethyl)-1,3,4-oxadiazol-2-yl)phenol] | 14 ± 0.3
CC(c1ccc(-c2ccccc2)c(F)c1)c1nnc(-c2ccc(-c3ccccc3)c(F)c2)o1 (stereo not drawn) [Compound 29, 2-(2-Fluoro-[1,1′-biphenyl]-4-yl)-5-(1-(2-fluoro-[1,1′-biphenyl]-4-yl)ethyl)-1,3,4-oxadiazole] | 41 ± 1.4
CC(c1ccc(-c2ccccc2)c(F)c1)c1nnc(-c2cccc(O)c2O)o1 (stereo not drawn) [Compound 31, 3-(5-(1-(2-Fluoro-[1,1′-biphenyl]-4-yl)ethyl)-1,3,4-oxadiazol-2-yl)benzene-1,2-diol] | 15 ± 0.3
CC(c1ccc(-c2ccccc2)c(F)c1)c1nnc(-c2ccccc2[N+](=O)[O-])o1 (stereo not drawn) [Compound 32, 2-(1-(2-Fluoro-[1,1′-biphenyl]-4-yl)ethyl)-5-(2-nitrophenyl)-1,3,4-oxadiazole] | 15 ± 0.3
